# Experimental data from ChEMBL document CHEMBL2177085 (J Med Chem, 2012).
# How the values were obtained:
# MOLM-14 [1] = assay: Cytotoxic activity against human MOLM14 cells assessed as cell viability at 50 uM incubated for 3 days by MTT assay; format: functional; settings: MOLM-14, 72 h, read-out: Activity
# Procedure, shortened: (§1)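 MTT viability: exponentially growing cells, 10 000 viable cells/well in RPMI plated overnight, then exposed to test compounds for 3 days (HT-29, Molm-14) or 5 days (Mkn-45) at 37 °C, 5% CO2. MTT added for 4 h, then SDS/HCl solubilization overnight and absorbance read at 562 nm. Viability is expressed relative to untreated cells (100%). Triplicate.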
# MKN-45 [2] = assay: Induction of apoptosis in human MKN45 assessed as accumulation at subG1 phase at 15 uM incubated for 7 days by flow cytometry (reference value: 10.9 +/- 3.2%); format: functional
# [3] = molecular target: Platelet-derived growth factor receptor beta (Homo sapiens) (UniProt P09619); assay: Inhibition of PDGFRbeta assessed as enzyme residual activity at 10 uM relative to untreated control
# Procedure, shortened: (§2)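 Residual kinase activity at 10 μM compound, determined by a commercial kinase profiling service (Millipore) across 15 kinases of different classes. Each compound tested in duplicate.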
# MOLM-14 [4] = assay: Cytotoxic activity against human MOLM14 cells assessed as cell viability at 20 uM incubated for 3 days by MTT assay; format: functional; settings: MOLM-14, 72 h, read-out: Activity; procedure, shortened: as §1
# [5] = molecular target: T1, Glycogen synthase kinase-3 beta (Homo sapiens, UniProt P49841); assay: Inhibition of GSK3beta
# Procedure, shortened: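 IC50 determined by a commercial kinase profiling service (Millipore IC50 Profiler); duplicate testing.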
# Target sequence in this assay (P49841 whole entry): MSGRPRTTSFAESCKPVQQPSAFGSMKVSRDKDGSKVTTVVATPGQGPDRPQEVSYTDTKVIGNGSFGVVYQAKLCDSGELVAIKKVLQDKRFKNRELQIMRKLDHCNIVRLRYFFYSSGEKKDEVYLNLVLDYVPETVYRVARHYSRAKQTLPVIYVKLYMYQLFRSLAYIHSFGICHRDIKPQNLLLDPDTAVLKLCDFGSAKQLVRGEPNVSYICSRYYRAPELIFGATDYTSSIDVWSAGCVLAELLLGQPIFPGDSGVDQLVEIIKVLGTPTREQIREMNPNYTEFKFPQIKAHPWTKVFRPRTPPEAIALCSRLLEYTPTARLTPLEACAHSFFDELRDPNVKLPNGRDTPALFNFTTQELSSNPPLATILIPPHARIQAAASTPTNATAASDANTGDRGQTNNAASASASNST
# [6] = molecular target: T2, Receptor-type tyrosine-protein kinase FLT3 (Homo sapiens, UniProt P36888); assay: Inhibition of FLT3
# T2 sequence (P36888 whole entry): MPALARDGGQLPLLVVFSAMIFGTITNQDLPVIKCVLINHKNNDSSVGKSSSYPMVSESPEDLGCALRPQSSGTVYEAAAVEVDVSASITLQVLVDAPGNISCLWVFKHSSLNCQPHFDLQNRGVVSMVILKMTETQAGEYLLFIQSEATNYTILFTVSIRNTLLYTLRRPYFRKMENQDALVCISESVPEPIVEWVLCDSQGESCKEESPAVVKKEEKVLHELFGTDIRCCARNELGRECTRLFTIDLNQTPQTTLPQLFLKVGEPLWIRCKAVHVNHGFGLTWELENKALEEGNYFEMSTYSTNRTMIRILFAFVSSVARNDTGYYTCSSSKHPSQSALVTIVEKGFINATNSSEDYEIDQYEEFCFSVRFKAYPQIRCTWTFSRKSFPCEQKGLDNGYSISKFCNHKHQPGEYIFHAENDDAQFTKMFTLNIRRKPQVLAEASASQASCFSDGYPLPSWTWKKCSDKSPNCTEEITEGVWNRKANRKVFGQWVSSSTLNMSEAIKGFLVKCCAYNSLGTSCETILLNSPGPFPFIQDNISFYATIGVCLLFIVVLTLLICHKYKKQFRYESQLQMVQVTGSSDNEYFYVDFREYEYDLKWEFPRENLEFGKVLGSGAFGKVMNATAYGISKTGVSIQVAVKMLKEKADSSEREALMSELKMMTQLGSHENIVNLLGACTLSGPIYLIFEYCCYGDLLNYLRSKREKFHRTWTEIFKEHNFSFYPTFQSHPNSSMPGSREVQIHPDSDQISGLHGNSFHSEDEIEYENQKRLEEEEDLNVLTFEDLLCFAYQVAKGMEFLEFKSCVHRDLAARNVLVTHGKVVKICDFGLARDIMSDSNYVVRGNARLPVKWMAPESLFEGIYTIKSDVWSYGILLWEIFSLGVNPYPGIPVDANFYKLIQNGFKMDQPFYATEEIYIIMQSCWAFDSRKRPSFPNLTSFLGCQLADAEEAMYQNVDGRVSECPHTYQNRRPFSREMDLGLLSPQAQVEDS
# Procedure, shortened: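 Run as an outsourced kinase profiling service (Millipore IC50 Profiler), with the protocol referred to the provider. Gives IC50 values and residual activity at 10 μM test compound. Compounds tested in duplicate.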
# [7] = molecular target: Cyclin-dependent kinase 2/cyclin A (Homo sapiens) (UniProt P24941+P20248+P78396); assay: Inhibition of CDK2/cyclinA assessed as enzyme residual activity at 10 uM relative to untreated control; format: protein-complex assay; procedure, shortened: as §2
# [8] = molecular target: Receptor-type tyrosine-protein kinase FLT3 (Homo sapiens) (UniProt P36888); assay: Inhibition of FLT3 assessed as enzyme residual activity at 10 uM relative to untreated control; procedure, shortened: as §2
# [9] = Inhibition of angiogenesis in chick embryo model assessed as reduction in vessel growth at 26 nM incubated for 24 hrs; format: functional, Gallus gallus
# Procedure, shortened: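 White leghorn eggs incubated at 37.5 °C, 62% humidity. At 70 h, albumen removed and shell windowed. From 75 h, 15 agarose pellets (from a 26 mM DMSO stock in 2% agarose; final concentration 26 nM) placed on the area vasculosa.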
# MKN-45 [10] = assay: Cytotoxic activity against human MKN45 cells assessed as cell viability at 1 uM incubated for 5 days by MTT assay; format: functional; settings: MKN-45, 120 h, read-out: Activity; procedure, shortened: as §1
# [11] = molecular target: Protein kinase C iota type (Homo sapiens) (UniProt P41743); assay: Inhibition of PKCiota assessed as enzyme residual activity at 10 uM relative to untreated control; procedure, shortened: as §2
# [12] = molecular target: Cyclin-dependent kinase 1/cyclin B1 (Homo sapiens) (UniProt P06493+P14635); assay: Inhibition of CDK1/cyclinB assessed as enzyme residual activity at 10 uM relative to untreated control; format: protein-complex assay; procedure, shortened: as §2
# MOLM-14 [13] = assay: Cytotoxic activity against human MOLM14 cells assessed as cell viability at 1 uM incubated for 3 days by MTT assay; format: functional; settings: MOLM-14, 72 h, read-out: Activity; procedure, shortened: as §1
# HUVEC = assay: Induction of apoptosis in human HUVEC assessed as accumulation at subG1 phase at 0.79 uM incubated for 4 days by flow cytometry (reference value: 15.4 +/- 1.5%); format: functional
# MKN-45 [14] = assay: Cytotoxic activity against human MKN45 cells assessed as cell viability at 0.5 uM incubated for 5 days by MTT assay; format: functional; settings: MKN-45, 120 h, read-out: Activity; procedure, shortened: as §1
# MKN-45 [15] = assay: Cytotoxic activity against human MKN45 cells assessed as cell viability at 5 uM incubated for 5 days by MTT assay; format: functional; settings: MKN-45, 120 h, read-out: Activity; procedure, shortened: as §1
# MKN-45 [16] = assay: Cytotoxic activity against human MKN45 cells assessed as cell viability at 20 uM incubated for 5 days by MTT assay; format: functional; settings: MKN-45, 120 h, read-out: Activity; procedure, shortened: as §1
# [17] = molecular target: CDK6/cyclin D3 (Homo sapiens) (UniProt P30281+Q00534); assay: Inhibition of CDK6/cyclinD3 assessed as enzyme residual activity at 10 uM relative to untreated control; format: protein-complex assay; procedure, shortened: as §2
# MKN-45 [18] = assay: Induction of apoptosis in human MKN45 assessed as accumulation at subG1 phase at 20 uM incubated for 7 days by flow cytometry (reference value: 10.9 +/- 3.2%); format: functional
# [19] = molecular target: Angiopoietin-1 receptor (Homo sapiens) (UniProt Q02763); assay: Inhibition of TIE2 assessed as enzyme residual activity at 10 uM relative to untreated control; procedure, shortened: as §2
# MKN-45 [20] = assay: Induction of apoptosis in human MKN45 assessed as accumulation at subG1 phase at 10 uM incubated for 7 days by flow cytometry (reference value: 10.9 +/- 3.2%); format: functional
# [21] = molecular target: Protein kinase C alpha type (Homo sapiens) (UniProt P17252); assay: Inhibition of PKCalpha assessed as enzyme residual activity at 10 uM relative to untreated control; procedure, shortened: as §2
# [22] = molecular target: T1, Glycogen synthase kinase-3 beta; assay: Inhibition of GSK3beta assessed as enzyme residual activity at 10 uM relative to untreated control; procedure, shortened: as §2
# Target sequence in this assay (P49841 whole entry, looked up): as the sequence (P49841 whole entry) above
# Chain of Cyclin-dependent kinase 1/cyclin B1 (Homo sapiens) (P06493 whole entry, looked up): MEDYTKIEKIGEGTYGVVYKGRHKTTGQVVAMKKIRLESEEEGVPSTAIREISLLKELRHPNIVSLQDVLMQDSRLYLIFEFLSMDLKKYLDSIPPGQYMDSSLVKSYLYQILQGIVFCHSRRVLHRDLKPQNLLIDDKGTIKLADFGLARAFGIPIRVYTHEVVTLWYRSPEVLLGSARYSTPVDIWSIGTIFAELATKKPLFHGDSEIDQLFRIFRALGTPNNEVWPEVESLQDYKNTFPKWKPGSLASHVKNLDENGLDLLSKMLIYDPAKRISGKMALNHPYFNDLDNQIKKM
# Chain of Cyclin-dependent kinase 1/cyclin B1 (Homo sapiens) (P14635 whole entry, looked up): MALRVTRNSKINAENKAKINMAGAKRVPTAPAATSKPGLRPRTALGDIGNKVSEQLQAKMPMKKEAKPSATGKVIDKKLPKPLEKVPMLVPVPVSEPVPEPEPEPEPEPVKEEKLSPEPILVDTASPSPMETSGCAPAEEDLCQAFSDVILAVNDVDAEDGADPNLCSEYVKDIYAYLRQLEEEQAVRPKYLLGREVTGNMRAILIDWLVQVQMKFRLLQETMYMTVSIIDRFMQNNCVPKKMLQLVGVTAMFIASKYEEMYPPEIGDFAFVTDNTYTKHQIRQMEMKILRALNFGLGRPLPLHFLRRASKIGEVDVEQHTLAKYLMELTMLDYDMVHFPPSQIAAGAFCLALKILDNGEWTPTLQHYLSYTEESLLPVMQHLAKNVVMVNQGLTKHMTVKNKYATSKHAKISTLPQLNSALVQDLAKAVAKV
# Chain of Protein kinase C iota type (Homo sapiens) (P41743 whole entry): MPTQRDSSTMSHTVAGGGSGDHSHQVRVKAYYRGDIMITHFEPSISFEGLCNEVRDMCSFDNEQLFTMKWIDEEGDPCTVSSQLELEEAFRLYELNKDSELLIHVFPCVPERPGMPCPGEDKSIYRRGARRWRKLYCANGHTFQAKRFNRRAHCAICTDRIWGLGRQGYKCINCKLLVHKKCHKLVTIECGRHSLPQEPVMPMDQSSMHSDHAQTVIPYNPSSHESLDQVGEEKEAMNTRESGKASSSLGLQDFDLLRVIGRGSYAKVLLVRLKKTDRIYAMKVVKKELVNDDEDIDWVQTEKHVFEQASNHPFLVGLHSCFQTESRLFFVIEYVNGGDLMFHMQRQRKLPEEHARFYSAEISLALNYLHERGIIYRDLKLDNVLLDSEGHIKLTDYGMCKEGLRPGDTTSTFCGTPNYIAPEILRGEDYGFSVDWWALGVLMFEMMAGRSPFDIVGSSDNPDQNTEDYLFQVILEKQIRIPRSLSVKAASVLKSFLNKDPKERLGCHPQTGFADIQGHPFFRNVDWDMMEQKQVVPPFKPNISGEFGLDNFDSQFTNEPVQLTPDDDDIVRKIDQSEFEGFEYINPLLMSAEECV
# Chain of Platelet-derived growth factor receptor beta (Homo sapiens) (P09619 whole entry): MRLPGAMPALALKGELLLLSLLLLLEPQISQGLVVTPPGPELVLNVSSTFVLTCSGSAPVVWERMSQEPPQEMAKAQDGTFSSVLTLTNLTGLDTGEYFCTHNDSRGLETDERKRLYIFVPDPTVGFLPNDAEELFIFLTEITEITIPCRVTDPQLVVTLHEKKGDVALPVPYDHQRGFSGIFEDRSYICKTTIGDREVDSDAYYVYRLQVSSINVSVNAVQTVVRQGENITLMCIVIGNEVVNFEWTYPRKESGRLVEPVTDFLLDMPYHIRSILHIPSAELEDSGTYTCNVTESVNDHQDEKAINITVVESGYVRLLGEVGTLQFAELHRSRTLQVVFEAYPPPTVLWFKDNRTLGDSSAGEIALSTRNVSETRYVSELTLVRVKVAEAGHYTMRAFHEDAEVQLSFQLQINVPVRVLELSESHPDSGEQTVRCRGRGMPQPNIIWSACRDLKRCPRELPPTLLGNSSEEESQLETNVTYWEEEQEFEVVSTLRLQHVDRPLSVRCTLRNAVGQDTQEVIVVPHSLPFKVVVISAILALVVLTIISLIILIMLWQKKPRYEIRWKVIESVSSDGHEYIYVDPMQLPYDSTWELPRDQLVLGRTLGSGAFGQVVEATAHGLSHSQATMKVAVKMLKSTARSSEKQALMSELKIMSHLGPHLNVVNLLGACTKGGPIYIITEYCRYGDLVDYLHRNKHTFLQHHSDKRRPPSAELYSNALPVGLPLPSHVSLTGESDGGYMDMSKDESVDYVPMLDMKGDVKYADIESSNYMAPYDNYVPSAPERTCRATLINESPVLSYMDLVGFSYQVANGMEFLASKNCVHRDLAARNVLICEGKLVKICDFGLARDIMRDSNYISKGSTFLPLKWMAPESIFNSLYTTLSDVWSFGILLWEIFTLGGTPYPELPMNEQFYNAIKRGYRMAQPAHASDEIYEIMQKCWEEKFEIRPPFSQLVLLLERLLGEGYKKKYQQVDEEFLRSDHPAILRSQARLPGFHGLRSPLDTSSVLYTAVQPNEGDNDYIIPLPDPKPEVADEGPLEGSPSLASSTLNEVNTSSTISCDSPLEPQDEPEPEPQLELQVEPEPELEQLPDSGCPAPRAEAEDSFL
# Chain of Angiopoietin-1 receptor (Homo sapiens) (Q02763 whole entry): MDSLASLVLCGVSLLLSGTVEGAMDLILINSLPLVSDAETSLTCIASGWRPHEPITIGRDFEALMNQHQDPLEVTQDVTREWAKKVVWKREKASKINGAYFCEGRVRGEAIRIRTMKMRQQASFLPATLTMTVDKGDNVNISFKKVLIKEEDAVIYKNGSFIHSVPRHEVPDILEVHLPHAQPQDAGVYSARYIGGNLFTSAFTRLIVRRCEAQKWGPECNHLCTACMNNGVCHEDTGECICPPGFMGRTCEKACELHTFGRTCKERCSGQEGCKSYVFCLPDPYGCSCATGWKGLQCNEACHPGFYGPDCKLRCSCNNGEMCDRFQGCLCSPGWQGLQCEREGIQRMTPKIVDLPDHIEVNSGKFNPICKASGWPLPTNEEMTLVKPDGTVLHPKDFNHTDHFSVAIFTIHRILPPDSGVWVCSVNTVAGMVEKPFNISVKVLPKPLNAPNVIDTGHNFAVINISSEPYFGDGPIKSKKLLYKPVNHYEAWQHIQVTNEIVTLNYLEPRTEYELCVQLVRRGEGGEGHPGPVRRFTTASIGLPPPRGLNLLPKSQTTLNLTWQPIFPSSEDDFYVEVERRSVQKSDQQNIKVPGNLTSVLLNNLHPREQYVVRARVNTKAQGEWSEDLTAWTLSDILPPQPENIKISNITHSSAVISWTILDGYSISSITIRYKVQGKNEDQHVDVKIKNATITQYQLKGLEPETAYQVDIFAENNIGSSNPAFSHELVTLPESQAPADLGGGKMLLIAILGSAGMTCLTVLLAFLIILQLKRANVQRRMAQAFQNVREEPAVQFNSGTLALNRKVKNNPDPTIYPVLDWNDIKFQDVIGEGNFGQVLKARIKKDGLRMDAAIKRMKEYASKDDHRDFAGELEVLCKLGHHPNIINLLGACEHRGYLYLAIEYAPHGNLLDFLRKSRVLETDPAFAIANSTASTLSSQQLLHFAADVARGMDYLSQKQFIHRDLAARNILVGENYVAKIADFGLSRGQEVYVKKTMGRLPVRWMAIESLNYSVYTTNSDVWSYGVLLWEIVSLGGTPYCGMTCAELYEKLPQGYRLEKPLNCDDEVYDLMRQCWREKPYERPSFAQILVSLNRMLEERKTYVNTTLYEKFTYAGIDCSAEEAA
structure (smiles),measurement,setting,value
COc1cc(C2=C(c3c[nH]c4cnccc34)C(=O)NC2=O)cc(OC)c1OC,viability at 50 µM,MOLM-14 [1],2.4%
same,Activity,MKN-45 [2],22.9%
same,Activity,[3],106%
same,viability at 20 µM,MOLM-14 [4],5.39%
same,IC50,[5],9 nM
same,IC50,[6],18 nM
same,Activity,[7],88%
same,Activity,[8],0%
same,inhibition (INH),[9],32%
same,viability at 1 µM,MKN-45 [10],107%
same,Activity,[11],99%
same,Activity,[12],80%
same,viability at 1 µM,MOLM-14 [13],54.2%
same,Activity,HUVEC,48%
same,viability at 0.5 µM,MKN-45 [14],99.2%
same,viability at 5 µM,MKN-45 [15],105%
same,viability at 20 µM,MKN-45 [16],101%
same,Activity,[17],103%
same,Activity,MKN-45 [18],28.3%
same,Activity,[19],116%
same,Activity,MKN-45 [20],16.5%
same,Activity,[21],80%
same,Activity,[22],2%
